Assay results taken from ChEMBL document CHEMBL2157922, “Synthesis and antifungal activity of diverse C-2 pyridinyl and pyridinylvinyl substituted quinolines” (2012).
Values after ≈ are worked out from the molar mass of the structure shown.

Legend:
Candida albicans [1] = experiment: Antifungal activity against Candida albicans ATCC 10231 after 48 hrs by broth microdilution technique; assay type: functional; conditions: ATCC 10231, 48 h
Summary of the method: (§1)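 Yeasts were tested by CLSI broth microdilution in RPMI-1640 buffered to pH 7.0 with MOPS, with compound from 250 down to 0.98 in DMSO stocks. Trays were held at 30 °C in a moist, dark chamber. MIC100, the lowest concentration giving total visual inhibition against the growth control, was read by eye at 48 h.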

Saccharomyces cerevisiae = experiment: Antifungal activity against Saccharomyces cerevisiae ATCC 9763 after 48 hrs by broth microdilution technique; assay type: functional; conditions: ATCC 9763, 48 h; summary of the method: as §1
Cryptococcus neoformans [2] = experiment: Antifungal activity against Cryptococcus neoformans ATCC 32264 after 48 hrs by broth microdilution technique; assay type: functional; conditions: ATCC 32264, 48 h; summary of the method: as §1
Aspergillus fumigatus = experiment: Antifungal activity against Aspergillus fumigatus ATCC 26934 after 48 hrs by broth microdilution technique; assay type: functional; conditions: ATCC 26934, 48 h
Summary of the method: (§2)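 Moulds and dermatophytes were run by CLSI broth microdilution in MOPS-buffered RPMI-1640 at pH 7.0. Aspergillus was incubated at 30 °C and dermatophytes at 28–30 °C, in a moist, dark chamber. MIC100, the lowest concentration with no visible growth, was read visually at a time set by growth of the control fungus.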

Aspergillus flavus = experiment: Antifungal activity against Aspergillus flavus ATCC 9170 after 48 hrs by broth microdilution technique; assay type: functional; conditions: ATCC 9170, 48 h; summary of the method: as §2
Aspergillus niger = experiment: Antifungal activity against Aspergillus niger ATCC 9029 after 48 hrs by broth microdilution technique; assay type: functional; conditions: ATCC 9029, 48 h; summary of the method: as §2
Nannizzia gypsea = experiment: Antifungal activity against Microsporum gypseum CCC 115 after 48 hrs by broth microdilution technique; assay type: functional; conditions: CCC 115, 48 h; summary of the method: as §2
Trichophyton rubrum = experiment: Antifungal activity against Trichophyton rubrum CCC 113 after 48 hrs by broth microdilution technique; assay type: functional; conditions: CCC 113, 48 h
[3] = system: Trichophyton mentagrophytes; experiment: Antifungal activity against Trichophyton mentagrophytes ATCC 9972 after 48 hrs by broth microdilution technique; assay type: functional; conditions: ATCC 9972, 48 h; summary of the method: as §2
Candida albicans [4] = experiment: Antifungal activity against Candida albicans CCC 125 after 48 hrs by broth microdilution technique; assay type: functional; conditions: CCC 125, 48 h
Candida albicans [5] = experiment: Antifungal activity against Candida albicans CCC 126 after 48 hrs by broth microdilution technique; assay type: functional; conditions: CCC 126, 48 h
Candida albicans [6] = experiment: Antifungal activity against Candida albicans CCC 127 after 48 hrs by broth microdilution technique; assay type: functional; conditions: CCC 127, 48 h
Candida albicans [7] = experiment: Antifungal activity against Candida albicans CCC 128 after 48 hrs by broth microdilution technique; assay type: functional; conditions: CCC 128, 48 h
Candida albicans [8] = experiment: Antifungal activity against Candida albicans CCC 129 after 48 hrs by broth microdilution technique; assay type: functional; conditions: CCC 129, 48 h
Candida albicans [9] = experiment: Antifungal activity against Candida albicans CCC 130 after 48 hrs by broth microdilution technique; assay type: functional; conditions: CCC 130, 48 h
Nakaseomyces glabratus = experiment: Antifungal activity against Candida glabrata CCC 115 after 48 hrs by broth microdilution technique; assay type: functional; conditions: CCC 115, 48 h
Candida parapsilosis = experiment: Antifungal activity against Candida parapsilosis CCC 124 after 48 hrs by broth microdilution technique; assay type: functional; conditions: Lodderomyces parapsilosis, CCC 124, 48 h
Pichia kudriavzevii = experiment: Antifungal activity against Candida krusei CCC 117 after 48 hrs by broth microdilution technique; assay type: functional; conditions: CCC 117, 48 h
Candida tropicalis = experiment: Antifungal activity against Candida tropicalis CCC 131 after 48 hrs by broth microdilution technique; assay type: functional; conditions: CCC 131, 48 h
Cryptococcus neoformans [10] = experiment: Antifungal activity against Cryptococcus neoformans IM 983040 after 48 hrs by broth microdilution technique; assay type: functional; conditions: IM 983040, 48 h
Summary of the method: (§3)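 C. neoformans was tested by 96-well RPMI-1640 microdilution, with DMSO-matched growth and sterility control wells. Plates were incubated 48 h at 30 °C in a moist, dark chamber and read at OD405. % inhibition = 100 − (CTW − SCW)/(GCW − SCW), in duplicate. For the clinical isolates, MIC80 and MIC50 are the lowest concentrations giving 80% and 50% inhibition.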

Cryptococcus neoformans [11] = experiment: Antifungal activity against Cryptococcus neoformans IM 972724 after 48 hrs by broth microdilution technique; assay type: functional; conditions: IM 972724, 48 h; summary of the method: as §3
Cryptococcus neoformans [12] = experiment: Antifungal activity against Cryptococcus neoformans IM 042074 after 48 hrs by broth microdilution technique; assay type: functional; conditions: IM 042074, 48 h; summary of the method: as §3
Cryptococcus neoformans [13] = experiment: Antifungal activity against Cryptococcus neoformans IM 983036 after 48 hrs by broth microdilution technique; assay type: functional; conditions: IM 983036, 48 h; summary of the method: as §3
Cryptococcus neoformans [14] = experiment: Antifungal activity against Cryptococcus neoformans IM 00319 after 48 hrs by broth microdilution technique; assay type: functional; conditions: IM 00319, 48 h; summary of the method: as §3
Cryptococcus neoformans [15] = experiment: Antifungal activity against Cryptococcus neoformans IM 972751 after 48 hrs by broth microdilution technique; assay type: functional; conditions: IM 972751, 48 h; summary of the method: as §3
Cryptococcus neoformans [16] = experiment: Antifungal activity against Cryptococcus neoformans ATCC 32264 at 31.2 ug/ml after 48 hrs; assay type: functional; conditions: ATCC 32264, 48 h; summary of the method: as §3
Candida albicans [17] = experiment: Antifungal activity against Candida albicans ATCC 10231 at 31.2 ug/ml after 24 hrs; assay type: functional; conditions: ATCC 10231, 24 h
Summary of the method: (§4)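 C. albicans was grown in 96-well RPMI-1640 broth microdilution with compound wells diluted from DMSO stocks. Growth wells with matched DMSO and sterility wells were included. After 24 h at 30 °C in a moist, dark chamber, OD405 was read. % inhibition = 100 − (CTW − SCW)/(GCW − SCW) OD, done in duplicate.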

Candida albicans [18] = experiment: Antifungal activity against Candida albicans ATCC 10231 at 7.8 ug/ml after 24 hrs; assay type: functional; conditions: ATCC 10231, 24 h; summary of the method: as §4
Candida albicans [19] = experiment: Antifungal activity against Candida albicans ATCC 10231 at 15.6 ug/ml after 24 hrs; assay type: functional; conditions: ATCC 10231, 24 h; summary of the method: as §4
Candida albicans [20] = experiment: Antifungal activity against Candida albicans CCC 130 after 24 hrs by broth microdilution technique; conditions: CCC 130, 24 h

SMILES: C(=C\c1ccc2ccccc2n1)/c1ccncc1
- MFC (Candida albicans [1]): 250 µg/mL (≈ 1080 µM)
- MIC (Candida albicans [1]): 62 µg/mL (≈ 267 µM)
- MIC50 (Candida albicans [1]): 7.8 µg/mL (≈ 33.6 µM)
- MIC80 (Candida albicans [1]): 15.6 µg/mL (≈ 67.2 µM)
- MFC (Saccharomyces cerevisiae): 250 µg/mL (≈ 1080 µM)
- MIC (Saccharomyces cerevisiae): 62 µg/mL (≈ 267 µM)
- MFC (Cryptococcus neoformans [2]): 125 µg/mL (≈ 538 µM)
- MIC (Cryptococcus neoformans [2]): 62 µg/mL (≈ 267 µM)
- MIC50 (Cryptococcus neoformans [2]): 15.6 µg/mL (≈ 67.2 µM)
- MIC80 (Cryptococcus neoformans [2]): 31.2 µg/mL (≈ 134 µM)
- MFC (Aspergillus fumigatus): 250 µg/mL (≈ 1080 µM)
- MIC (Aspergillus fumigatus): 125 µg/mL (≈ 538 µM)
- MFC (Aspergillus flavus): 250 µg/mL (≈ 1080 µM)
- MIC (Aspergillus flavus): 125 µg/mL (≈ 538 µM)
- MFC (Aspergillus niger): > 250 µg/mL
- MIC (Aspergillus niger): 125 µg/mL (≈ 538 µM)
- MFC (Nannizzia gypsea): 125 µg/mL (≈ 538 µM)
- MIC (Nannizzia gypsea): 31 µg/mL (≈ 133 µM)
- MFC (Trichophyton rubrum): 125 µg/mL (≈ 538 µM)
- MIC (Trichophyton rubrum): 31 µg/mL (≈ 133 µM)
- MFC [3]: 125 µg/mL (≈ 538 µM)
- MIC [3]: 31 µg/mL (≈ 133 µM)
- MIC50 (Candida albicans [4]): 7.8 µg/mL (≈ 33.6 µM)
- MIC80 (Candida albicans [4]): 15.6 µg/mL (≈ 67.2 µM)
- MIC50 (Candida albicans [5]): 15.6 µg/mL (≈ 67.2 µM)
- MIC80 (Candida albicans [5]): 31.2 µg/mL (≈ 134 µM)
- MIC50 (Candida albicans [6]): 15.6 µg/mL (≈ 67.2 µM)
- MIC80 (Candida albicans [6]): 15.6 µg/mL (≈ 67.2 µM)
- MIC50 (Candida albicans [7]): 7.8 µg/mL (≈ 33.6 µM)
- MIC80 (Candida albicans [7]): 15.6 µg/mL (≈ 67.2 µM)
- MIC50 (Candida albicans [8]): 15.6 µg/mL (≈ 67.2 µM)
- MIC80 (Candida albicans [8]): 31.2 µg/mL (≈ 134 µM)
- MIC80 (Candida albicans [9]): 15.6 µg/mL (≈ 67.2 µM)
- MIC50 (Nakaseomyces glabratus): 31.2 µg/mL (≈ 134 µM)
- MIC80 (Nakaseomyces glabratus): 62.5 µg/mL (≈ 269 µM)
- MIC50 (Candida parapsilosis): 7.8 µg/mL (≈ 33.6 µM)
- MIC80 (Candida parapsilosis): 31.2 µg/mL (≈ 134 µM)
- MIC50 (Pichia kudriavzevii): 15.6 µg/mL (≈ 67.2 µM)
- MIC80 (Pichia kudriavzevii): 31.2 µg/mL (≈ 134 µM)
- MIC50 (Candida tropicalis): 31.2 µg/mL (≈ 134 µM)
- MIC80 (Candida tropicalis): 62.5 µg/mL (≈ 269 µM)
- MIC50 (Cryptococcus neoformans [10]): 7.8 µg/mL (≈ 33.6 µM)
- MIC80 (Cryptococcus neoformans [10]): 31.2 µg/mL (≈ 134 µM)
- MIC50 (Cryptococcus neoformans [11]): 7.8 µg/mL (≈ 33.6 µM)
- MIC80 (Cryptococcus neoformans [11]): 31.2 µg/mL (≈ 134 µM)
- MIC50 (Cryptococcus neoformans [12]): 3.9 µg/mL (≈ 16.8 µM)
- MIC80 (Cryptococcus neoformans [12]): 31.2 µg/mL (≈ 134 µM)
- MIC50 (Cryptococcus neoformans [13]): 7.8 µg/mL (≈ 33.6 µM)
- MIC80 (Cryptococcus neoformans [13]): 31.2 µg/mL (≈ 134 µM)
- MIC50 (Cryptococcus neoformans [14]): 7.8 µg/mL (≈ 33.6 µM)
- MIC80 (Cryptococcus neoformans [14]): 31.2 µg/mL (≈ 134 µM)
- MIC50 (Cryptococcus neoformans [15]): 3.9 µg/mL (≈ 16.8 µM)
- MIC80 (Cryptococcus neoformans [15]): 31.2 µg/mL (≈ 134 µM)
- inhibition at 31.2 µg/mL (Cryptococcus neoformans [16]): 80%
- inhibition at 31.2 µg/mL (Candida albicans [17]): 80%
- inhibition at 7.8 µg/mL (Candida albicans [18]): 50%
- inhibition at 15.6 µg/mL (Candida albicans [19]): 80%
- MIC50 (Candida albicans [20]): 7.8 µg/mL (≈ 33.6 µM)
